Results on six compounds are retold here after ChEMBL document CHEMBL3352430, “4-Aminopyridyl-based CYP51 inhibitors as anti-Trypanosoma cruzi drug leads with improved pharmacokinetic profile and in vivo potency” (J Med Chem, 2014).

The subject of data set [1] is Trypanosoma cruzi. Nature of the data set: Antitrypanosomal activity against Trypanosoma cruzi Y luc infected in mouse assessed as inhibition of parasitemia at 25 mg/kg, po bid in 20% Kolliphor administered for 4 consecutive days starting on day 3 of infection measured on day 7 post infection relative to vehicle-treated control. The format is functional. The procedure, abridged:
(§1)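 Female Swiss Webster mice, 8 weeks old, infected ip with 10^5 T. cruzi Y luc trypomastigotes. Only mice with detectable luminescence on day 3 were treated. Compound given by oral gavage bid for four days, as a suspension in 20% HPβCD or a solution in 20% Kolliphor, five mice per group. Vehicle group and benznidazole 50 mg/kg served as controls. On day 7, mice were injected ip with 150 mg/kg d-luciferin and imaged after 5 min under isoflurane. Percent inhibition calculated against untreated mice; two-tailed paired t test.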

Data set [2] is described as follows: Drug uptake in mouse fat at 50 mg/kg, po in 20% Kolliphor measured at 8 hrs post dose. The format is ADME, organism-based, Adipose tissue. Set-up: dose 50 mg/kg, route oral. The note with it: in vivo. Summed up: (§2)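 Female Swiss Webster mice, 8 weeks old, given a single 50 mg/kg oral gavage dose in 20% HPβCD or 20% Kolliphor. Tissues taken from three mice at 2 and 8 h post dose. Homogenized by probe sonication in PBS (1:4 w/v), protein precipitated with acetonitrile, and compound measured by LC-MS/MS in μM.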

Data set [3] relates to Liver microsome. Nature of the data set: Half life in rat liver microsomes. The format is ADME. In general terms: Liver microsomes are vesicles of endoplasmic reticulum, rich in cytochrome P450 enzymes.
Data set [4] concerns Intestine. Nature of the data set: Drug uptake in mouse intestine at 50 mg/kg, po in 20% Kolliphor measured at 8 hrs post dose. The format is ADME, organism-based. Set-up: dose 50 mg/kg, route oral. Particulars: in vivo. The procedure, abridged: as §2
A further data set concerns C2C12. Nature of the data set: Cytotoxicity against mouse C2C12 cells up to 10 uM. The format is cell-based. The procedure, abridged: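 Mouse C2C12 myoblasts infected with T. cruzi CA-I/72, then exposed at 24 h postinfection to compound at 10 μM down to 5 pM in 5-fold steps for 72 h at 37 °C. Cells fixed in paraformaldehyde, stained with DAPI and scored by automated imaging. Triplicate wells; uninfected and infected untreated wells as controls.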

The subject of data set [5] is Heart. Nature of the data set: Drug uptake in mouse heart at 50 mg/kg, po in 20% Kolliphor measured at 8 hrs post dose. The format is ADME, organism-based. Set-up: dose 50 mg/kg, route oral. The note with it: in vivo. Summed up:
as §2

Data set [6] has as its system Lung. Nature of the data set: Drug uptake in mouse lung at 50 mg/kg, po in 20% HP-beta-CD measured at 8 hrs post dose. The format is ADME, organism-based. Set-up: dose 50 mg/kg, route oral. The note with it: in vivo. The procedure, abridged:
as §2

Data set [7] has as its system Trypanosoma cruzi. Nature of the data set: Antitrypanosomal activity against Trypanosoma cruzi Y luc infected in mouse assessed as inhibition of parasitemia at 50 mg/kg, po bid in 20% Kolliphor administered for 4 consecutive days starting on day 3 of infection measured on day 7 post infection relative to vehicle-treated control. The format is functional. The procedure, abridged:
as §1

The test system of data set [8] is Intestine. Nature of the data set: Drug uptake in mouse intestine at 50 mg/kg, po in 20% HP-beta-CD measured at 8 hrs post dose. The format is ADME, organism-based. The note with it: in vivo. Set-up: dose 50 mg/kg, route oral. Summed up:
as §2

Data set [9] relates to Lung. Nature of the data set: Drug uptake in mouse lung at 50 mg/kg, po in 20% Kolliphor measured at 8 hrs post dose. The format is ADME, organism-based. Set-up: dose 50 mg/kg, route oral. The note with it: in vivo. The procedure, abridged: as §2
In data set [10] the test system is Heart. Nature of the data set: Drug uptake in mouse heart at 50 mg/kg, po in 20% HP-beta-CD measured at 8 hrs post dose. The format is ADME, organism-based. Set-up: dose 50 mg/kg, route oral. Particulars: in vivo. The procedure, abridged: as §2
Data set [11] has as its system Liver. Nature of the data set: Drug uptake in mouse liver at 50 mg/kg, po in 20% HP-beta-CD measured at 8 hrs post dose. The format is ADME, organism-based. Set-up: dose 50 mg/kg, route oral. The note with it: in vivo. Summed up:
as §2

Data set [12] in a line: Drug uptake in mouse fat at 50 mg/kg, po in 20% HP-beta-CD measured at 8 hrs post dose. The format is ADME, organism-based, Adipose tissue. Set-up: dose 50 mg/kg, route oral. The note with it: in vivo. Summed up: as §2
Data set [13] in a line: Drug uptake in mouse skeletal muscle at 50 mg/kg, po in 20% HP-beta-CD measured at 8 hrs post dose. Particulars: in vivo. The format is ADME, organism-based, Muscle tissue. Set-up: dose 50 mg/kg, route oral. The procedure, abridged: as §2
Data set [14] concerns Liver. Nature of the data set: Drug uptake in mouse liver at 50 mg/kg, po in 20% Kolliphor measured at 8 hrs post dose. The format is ADME, organism-based. Set-up: dose 50 mg/kg, route oral. Particulars: in vivo. The procedure, abridged: as §2
The nature of data set [15]: Drug uptake in mouse skeletal muscle at 50 mg/kg, po in 20% Kolliphor measured at 8 hrs post dose. The format is ADME, organism-based, Muscle tissue. Particulars: in vivo. Set-up: dose 50 mg/kg, route oral. Summed up:
as §2

Data set [16] concerns Liver. Nature of the data set: Half life in mouse liver microsomes. The format is ADME.
A short description of data set [17]: AUClast in mouse at 50 mg/kg, po in 20% Kolliphor. Set-up: time 0 - last, dose 50 mg/kg, route oral. Particulars: plasma. The format is ADME, organism-based. The procedure, abridged:
(§3)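 Female Swiss Webster mice, 8 weeks old, given one oral gavage dose of 50 mg/kg as a 10 mg/mL preparation in the named vehicle (20% HPβCD suspension or 20% Kolliphor). Plasma sampled at about 0.25, 0.5, 1, 2, 4, 6, 8, 12 and 24 h, n = 3 per time point. Protein precipitated with 5 volumes acetonitrile, filtered, then LC-MS/MS. Values are averages of three mice.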

The nature of data set [18]: Clearance in mouse at 50 mg/kg, po in 20% Kolliphor. The format is ADME, organism-based. Set-up: dose 50 mg/kg, route oral. The note with it: in vivo. The procedure, abridged: as §3
The nature of data set [19]: Cmax in mouse at 50 mg/kg, po in 20% Kolliphor. The format is ADME, organism-based. Particulars: in vivo. Set-up: dose 50 mg/kg, route oral. Summed up: as §3
Data set [20] concerns Trypanosoma cruzi. Nature of the data set: Antitrypanosomal activity against Trypanosoma cruzi Y luc infected in mouse assessed as inhibition of parasitemia at 40 mg/kg, ip bid in 60% DMSO administered for 4 consecutive days starting on day 3 of infection measured on day 7 post infection relative to vehicle-treated control.
Data set [21] can be described thus: Tmax in mouse at 50 mg/kg, po in 20% Kolliphor. Set-up: dose 50 mg/kg, route oral. Particulars: in vivo. The format is ADME, organism-based. Summed up:
as §3

Data set [22] in a line: Half life in mouse at 50 mg/kg, po in 20% Kolliphor. The format is ADME, organism-based. Set-up: dose 50 mg/kg, route oral. The note with it: in vivo. The procedure, abridged: as §3
Data set [23] deals with Liver microsome. Nature of the data set: Half life in human liver microsomes. The format is ADME.

Take `O=C(N[C@H](Cc1c[nH]c2ccccc12)C(=O)Nc1ccncc1)c1ccc(N2CCN(c3cccc(Cl)c3)CC2)cc1F`: in the data set on Trypanosoma cruzi [1], the inhibition in vivo – broadly, the drop in the measured response relative to a control, in per cent – at 25 mg/kg was found to be 73.6%. Besides, the Drug uptake result (in data set [2]; in the data set with Intestine [4]; with Heart [5]; with Lung [6]; in the data set on Intestine [8]; with Lung [9]) was “Active” each time. Besides, the Drug uptake entry (with Heart [10]; with Liver [11]; in data set [12]; in data set [13]; in the data set with Liver [14]; in [15]) was “Active” each time. For the same compound, the t1/2 in the data set with Liver microsome [3] was determined as 21 min; in the data set on Liver [16], 33 min. Besides, in the data set on C2C12, the Activity result was “Non-toxic”. Also, the inhibition in vivo at 50 mg/kg in the data set with Trypanosoma cruzi [7] stood at 97.6%.
As for `O=C(N[C@H](Cc1c[nH]c2ccccc12)C(=O)Nc1ccncc1)c1ccc(-c2ccc(F)c(F)c2)cc1F`, the inhibition in vivo at 25 mg/kg in the data set on Trypanosoma cruzi [1] was found to be 41.5%. Moreover, the Drug uptake result (in [2]; in the data set on Intestine [4]; in the data set with Heart [5]; in the data set with Lung [6]; in the data set on Intestine [8]; in the data set on Lung [9]) was “Active” in each case. For the same compound, the Drug uptake result (in the data set with Heart [10]; in the data set on Liver [11]; in data set [12]; in data set [13]; with Liver [14]; in data set [15]) was “Active” in each case. For the same compound, in data set [17], the AUC(0-t) (as a rule, the area under the concentration-time curve up to a stated or last time point) is 32.5 µM·h. Further, the apparent clearance CL/F (commonly clearance divided by bioavailability, as obtained after extravascular dosing) in [18] was found to be 3.23 L/h/kg. Moreover, the Activity entry with C2C12 is on record as “Non-toxic”. The peak level in data set [19] (Cmax) was 3.71 µM. For the same compound, in the data set with Trypanosoma cruzi [7], the inhibition in vivo at 50 mg/kg was found to be 78.5%. Moreover, in the data set on Trypanosoma cruzi [20], the inhibition in vivo at 40 mg/kg came out at 83.6%. The Tmax (as a rule, the time at which the peak concentration occurs) in [21] amounted to 120 min. The half-life (usually the time needed for the level to fall by half in the phase considered) in data set [22] was 197 min.
As to `O=C(N[C@H](Cc1c[nH]c2ccccc12)C(=O)Nc1ccncc1)c1ccc(-c2ccc(OCc3ccc(F)cc3)c(F)c2)cc1F`, the inhibition in vivo at 25 mg/kg in the data set with Trypanosoma cruzi [1] was 75.6%. The Drug uptake entry (in data set [2]; with Intestine [4]; with Heart [5]; in the data set on Lung [6]; in the data set with Intestine [8]; in the data set with Lung [9]) was “Active” each time. The Drug uptake entry (in the data set on Heart [10]; in the data set with Liver [11]; in data set [12]; in data set [13]; in the data set with Liver [14]; in [15]) was “Active” each time. Besides, the values for the t1/2 in the data set on Liver microsome [3], in the data set on Liver microsome [23] and in the data set with Liver [16] were 39 min, 15 min and 67 min, respectively. For the same compound, in the data set with C2C12, the Activity entry is listed as “Non-toxic”. For the same compound, the inhibition in vivo at 40 mg/kg in the data set with Trypanosoma cruzi [20] stood at 96.9%.
For `O=C(N[C@H](Cc1c[nH]c2ccccc12)C(=O)Nc1ccncc1)c1ccc(-c2cc(F)ccc2F)cc1F`, the inhibition in vivo at 25 mg/kg in the data set with Trypanosoma cruzi [1] was 72.2%. Moreover, the Drug uptake result (in data set [2]; in the data set with Intestine [4]; with Heart [5]; in the data set with Lung [6]; with Intestine [8]; in the data set with Lung [9]) was “Active” throughout. Besides, the Drug uptake result (in the data set with Heart [10]; in the data set on Liver [11]; in data set [12]; in data set [13]; with Liver [14]; in data set [15]) was “Active” throughout. The Activity result with C2C12 is on record as “Non-toxic”. For the same compound, the inhibition in vivo at 40 mg/kg in the data set with Trypanosoma cruzi [20] worked out at 35.4%.
With `CC(=O)N1CCN(c2ccc(C(=O)N[C@H](Cc3c[nH]c4ccccc34)C(=O)Nc3ccncc3)c(F)c2)CC1`, the Drug uptake result (in data set [2]; in the data set with Intestine [4]; in the data set on Heart [5]; in the data set with Lung [6]; in the data set on Intestine [8]; in the data set on Lung [9]) was “Active” throughout. Further, the Drug uptake entry (with Heart [10]; with Liver [11]; in data set [12]; in data set [13]; in the data set on Liver [14]; in data set [15]) was “Active” each time. In addition, the t1/2 in the data set on Liver microsome [3] was 18 min; in the data set on Liver microsome [23] it was 64 min; in the data set with Liver [16], 13 min. In the data set with C2C12, the Activity result is reported as “Non-toxic”. Also, in the data set with Trypanosoma cruzi [20], the inhibition in vivo at 40 mg/kg was 52%.
Regarding `O=C(N[C@H](Cc1c[nH]c2ccccc12)C(=O)Nc1ccncc1)c1ccc(-c2cccc(F)c2)cc1F`, in the data set on Trypanosoma cruzi [1], the inhibition in vivo at 25 mg/kg is 47.4%. Besides, the Drug uptake entry (in [2]; in the data set on Intestine [4]; in the data set with Heart [5]; in the data set on Lung [6]; in the data set on Intestine [8]; with Lung [9]) was “Active” in each case. In addition, the Drug uptake entry (in the data set with Heart [10]; in the data set with Liver [11]; in data set [12]; in [13]; in the data set with Liver [14]; in data set [15]) was “Active” throughout. Moreover, in the data set on Liver microsome [3], the t1/2 is 20 min. For the same compound, in the data set with C2C12, the Activity entry was “Non-toxic”. For the same compound, the inhibition in vivo at 50 mg/kg with Trypanosoma cruzi [7] is 71.3%. For the same compound, the inhibition in vivo at 40 mg/kg with Trypanosoma cruzi [20] was found to be 51.6%.
